Test results from paper PMC5760963 (Journal of Pharmaceutical Analysis, 2012).

Experiments:
[1] = Stability of analytes in spiked human plasma and wet extract; format: physicochemical; conditions: for Mean stability sample ±SD: n=6
How it was run: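 Human blank plasma spiked at LQC (OST/OSTC 1.5/6.0 ng/mL) and HQC (160/640 ng/mL), with dichlorvos as esterase inhibitor. Bench top (room temperature), autosampler (wet extract), freeze-thaw and long term (−20 °C, −70 °C) stability were tested, six replicates per level. Samples were thawed in an ice bath below 10 °C and extracted. Stability was read as analyte/IS area ratio by LC–MS/MS against freshly prepared comparison standards.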

[2] = format: in vivo; conditions: human, plasma, po, 75 mg, 75 mg oral, fed, healthy Indian subjects, mean ±SD; for AUC(0-t): AUC 0–48, reference formulation (TAMIFLU); for AUC(0-inf): reference formulation (TAMIFLU); for half-life: t1/2, reference formulation (TAMIFLU)
How it was run: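 Healthy Indian volunteers (n=42), fed, single oral 75 mg capsule of test compound, test and reference formulations over two periods. Blood taken 0–48 h into K3EDTA tubes on ice (<10 °C). Plasma mixed 95:5 v/v with dichlorvos stock (4 mg/mL) and stored at −20 °C, then below −70 °C. Parent and carboxylate metabolite measured by validated LC–MS/MS. Calibration ranges were 0.5–200 and 2.0–800 ng/mL.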

[3] = cited from earlier work; for renal excretion (share of dose): 100 mg dose, as OSTC or as unchanged drug
[4] = hydrolysis controlled; cited from earlier work
[5] = cited from earlier work
[6] = Bench top stability (ambient temperature), 12 h, HQC (160/640 ng/mL OST/OSTC)
[7] = Bench top stability (ambient temperature), 12 h, HQC, vs comparison samples
[8] = Bench top stability (ambient temperature), 12 h, LQC (1.5/6.0 ng/mL OST/OSTC)
[9] = Bench top stability (ambient temperature), 12 h, LQC, vs comparison samples
[10] = Freeze & thaw stability in plasma, 5 cycles, −20 °C, HQC
[11] = Freeze & thaw stability in plasma, 5 cycles, −20 °C, LQC
[12] = Freeze & thaw stability in plasma, 5 cycles, −70 °C, HQC
[13] = Freeze & thaw stability in plasma, 5 cycles, −70 °C, LQC
[14] = Long term stability in plasma: 61 days, −20 °C, HQC
[15] = Long term stability in plasma: 61 days, −20 °C, LQC
[16] = Long term stability in plasma: 61 days, −70 °C, HQC
[17] = Long term stability in plasma: 61 days, −70 °C, LQC
[18] = Wet extract stability (5 °C), 25 h, HQC
[19] = Wet extract stability (5 °C), 25 h, LQC
[20] = Wet extract stability (25 °C), 10 h, HQC
[21] = Wet extract stability (25 °C), 10 h, LQC
[22] = following oral administration of OST in healthy volunteers

Mean stability sample ±SD [1, 6] [ng/mL] | Change (%) [1, 7] [%] | Mean stability sample ±SD [1, 8] [ng/mL] | Change (%) [1, 9] [%] | Change (%) [1, 10] [%] | Mean stability sample ±SD [1, 10] [ng/mL] | Change (%) [1, 11] [%] | Mean stability sample ±SD [1, 11] [ng/mL] | Change (%) [1, 12] [%] | Mean stability sample ±SD [1, 12] [ng/mL] | Change (%) [1, 13] [%] | Mean stability sample ±SD [1, 13] [ng/mL] | Change (%) [1, 14] [%] | Mean stability sample ±SD [1, 14] [ng/mL] | Change (%) [1, 15] [%] | Mean stability sample ±SD [1, 15] [ng/mL] | Change (%) [1, 16] [%] | Mean stability sample ±SD [1, 16] [ng/mL] | Change (%) [1, 17] [%] | Mean stability sample ±SD [1, 17] [ng/mL] | SMILES | other results
167.0 ± 9.5 | 0.60 | 1.430 ± 0.043 | 2.14 | −3.05 | 159.3 ± 9.1 | −4.23 | 1.364 ± 0.075 | −2.44 | 160.2 ± 5.4 | 1.41 | 1.442 ± 0.070 | 1.18 | 172.3 ± 3.9 | −3.61 | 1.635 ± 0.096 | 0.59 | 171.1 ± 3.7 | −1.81 | 1.632 ± 0.035 | CCOC(=O)C1=C[C@@H](OC(CC)CC)[C@H](NC(C)=O)[C@@H](N)C1 [Oseltamivir, oseltamivir] | Change (%) [1, 18]: 1.81%; Mean stability sample ±SD [1, 18]: 169.2 ± 7.4 ng/mL; Change (%) [1, 19]: 5.71%; Mean stability sample ±SD [1, 19]: 1.481 ± 0.086 ng/mL; Change (%) [1, 20]: 3.61%; Mean stability sample ±SD [1, 20]: 172.1 ± 10.4 ng/mL; Change (%) [1, 21]: 4.29%; Mean stability sample ±SD [1, 21]: 1.460 ± 0.077 ng/mL; AUC(0-t) [2]: 153 ± 35 ng·h/mL; AUC(0-inf) [2]: 163 ± 37 ng·h/mL; half-life [2]: 4.97 ± 3.27 h; renal excretion (share of dose) [3]: 3%; stability of OST concentration in samples kept on ice [4]: up to 1 h
653.1 ± 23.7 | 1.40 | 5.841 ± 0.495 | 1.40 | −1.57 | 626.2 ± 22.7 | −2.79 | 5.583 ± 0.553 | −1.57 | 626.0 ± 25.6 | 0.35 | 5.762 ± 0.394 | −0.85 | 698.4 ± 16.6 | 2.72 | 6.791 ± 0.273 | 0.43 | 707.4 ± 19.0 | −1.82 | 6.492 ± 0.328 | CCC(CC)O[C@@H]1C=C(C(=O)O)C[C@H](N)[C@H]1NC(C)=O [Oseltamivir carboxylate, oseltamivir carboxylate] | protein bound [5]: about 43%; Change (%) [1, 18]: 0.47%; Mean stability sample ±SD [1, 18]: 647.2 ± 18.2 ng/mL; Change (%) [1, 19]: 4.55%; Mean stability sample ±SD [1, 19]: 5.983 ± 0.556 ng/mL; Change (%) [1, 20]: −0.31%; Mean stability sample ±SD [1, 20]: 642.4 ± 13.4 ng/mL; Change (%) [1, 21]: 5.77%; Mean stability sample ±SD [1, 21]: 6.050 ± 0.393 ng/mL; AUC(0-t) [2]: 3900 ± 721 ng·h/mL; AUC(0-inf) [2]: 3990 ± 729 ng·h/mL; half-life [2]: 7.5 ± 0.96 h; renal excretion (share of dose) [3]: 63%; time to maximum plasma levels (Cmax) [3, 22]: ≤ 5 h; time until detectable in plasma [3, 22]: about 30 min
